From ChEMBL document CHEMBL1134769, “Potent and selective nonpeptide inhibitors of caspases 3 and 7” (J Med Chem, 2001)
Activity calls are given as the source filed them. The rule behind the calls is not given here.

Tests used:
[1] = biological target: T1, Caspase-3 (Homo sapiens, UniProt P42574); test: Inhibition of recombinant human caspase-3
T1 sequence (P42574 whole entry): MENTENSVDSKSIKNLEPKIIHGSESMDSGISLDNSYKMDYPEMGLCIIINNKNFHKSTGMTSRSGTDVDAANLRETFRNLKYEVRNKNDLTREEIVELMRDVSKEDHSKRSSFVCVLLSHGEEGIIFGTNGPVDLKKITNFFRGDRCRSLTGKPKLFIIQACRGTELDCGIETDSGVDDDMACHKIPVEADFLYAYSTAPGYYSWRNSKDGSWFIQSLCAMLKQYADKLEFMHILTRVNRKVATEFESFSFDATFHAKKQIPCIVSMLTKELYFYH

[2] = biological target: T2, Caspase-7 (Homo sapiens, UniProt P55210); test: Inhibitory activity against Caspase-7; settings: read-out: Ki app
T2 sequence (P55210 whole entry): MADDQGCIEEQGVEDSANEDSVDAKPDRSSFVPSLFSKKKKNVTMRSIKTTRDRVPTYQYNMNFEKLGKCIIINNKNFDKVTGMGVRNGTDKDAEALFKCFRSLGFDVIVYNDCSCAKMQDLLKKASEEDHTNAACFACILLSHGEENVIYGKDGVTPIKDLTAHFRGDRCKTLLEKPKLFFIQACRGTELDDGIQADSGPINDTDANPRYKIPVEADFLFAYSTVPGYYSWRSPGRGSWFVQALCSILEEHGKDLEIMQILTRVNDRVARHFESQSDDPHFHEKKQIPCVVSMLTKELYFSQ
In short: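 Recombinant full-length human caspase 3 or 7, ~10 units/assay (1 unit = 1 pmol AMC/min). Substrate 10 μM Ac-DEVD-AMC. AMC fluorescence at 360/460 nm, 30 °C, with 5% final DMSO. Single-dose screen (typically 5–50 μM), then IC50 curves; repeated IC50s had CVs typically <30%.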

[3] = tested on: C20/A4; test: In vitro inhibition of Chondrocyte cell line C20/A4 apoptosis at 25 uM of compound; Not active; format: functional, cell-based; settings: Homo sapiens
In short: (§1)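 Immortalized human chondrocyte line C20/A4 seeded at 20 000 cells/well overnight, then exposed 24 h to 4 μg/mL camptothecin with or without compound. Floating and adherent cells combined and lysed 30 min at 4 °C, then clarified at 14000g. Mono- and oligonucleosome DNA fragments measured by cell death ELISA; result expressed as % inhibition of apoptosis.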

[4] = biological target: T3, Caspase-4 (Homo sapiens, UniProt P49662); test: Inhibitory activity against caspase-4; settings: read-out: Ki app
T3 sequence (P49662 whole entry): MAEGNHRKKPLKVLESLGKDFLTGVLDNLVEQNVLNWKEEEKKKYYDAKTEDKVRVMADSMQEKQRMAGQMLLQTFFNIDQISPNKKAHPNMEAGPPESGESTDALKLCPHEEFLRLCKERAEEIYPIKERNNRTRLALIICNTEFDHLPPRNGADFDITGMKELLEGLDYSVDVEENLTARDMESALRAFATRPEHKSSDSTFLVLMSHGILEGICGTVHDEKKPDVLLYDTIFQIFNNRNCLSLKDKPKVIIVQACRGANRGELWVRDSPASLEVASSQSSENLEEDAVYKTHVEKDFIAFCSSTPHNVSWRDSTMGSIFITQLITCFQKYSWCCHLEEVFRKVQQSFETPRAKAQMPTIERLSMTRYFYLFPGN
In short: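 Recombinant full-length human caspase 4, ~10 units/assay, in potassium acetate pH 5.8 with 1 mM EDTA, 10% sucrose, 0.1% CHAPS and 5 mM β-mercaptoethanol. Substrate 100 μM Ac-LEED-AMC. Read at 360/460 nm, 30 °C, 5% final DMSO. Single-dose screen (typically 5–50 μM), then IC50 curves for actives.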

[5] = tested on: C20/A4; test: In vitro inhibition of Chondrocyte cell line C20/A4 apoptosis at 10 uM of compound; Not active; format: functional, cell-based; settings: Homo sapiens; in short: as §1
[6] = tested on: C20/A4; test: In vitro inhibition of Chondrocyte cell line C20/A4 apoptosis at 10 uM of compound; format: functional, Homo sapiens; in short: as §1
[7] = tested on: Jurkat (Homo sapiens); test: In vitro inhibition of Jurkat cell apoptosis at 50 uM of compound
[8] = tested on: Jurkat (Homo sapiens); test: In vitro inhibition of Jurkat cell apoptosis at 10 uM of compound

Compound	IC50 [1]	Ki [2]	Ki [4]	NA [3]	NA [5]	Inhibition [6]	Inhibition [7]	Inhibition [8]
CN(CC1CCCN1S(=O)(=O)c1ccc2c(c1)C(=O)C(=O)N2)c1ccccc1 (configuration not stated)	5500 nM	10000 nM	> 50000 nM	inactive	inactive			
O=C1Nc2ccc(S(=O)(=O)N3CCC[C@H]3COc3ccccc3)cc2C1=O	44 nM	47 nM	33000 nM				82%	51%
COC[C@@H]1CCCN1S(=O)(=O)c1ccc2c(c1)C(=O)C(=O)N2	120 nM	170 nM	> 25000 nM			44%	54%	22%

These reach a lower IC50 [1]. Values come first.

IC50 [1]	Ki [2]	Ki [4]	Compound	NA [3]	NA [5]	Inhibition [6]	Inhibition [7]	Inhibition [8]
31 nM	47 nM	30000 nM	O=C1Nc2ccc(S(=O)(=O)N3CCC[C@H]3CNc3ccccc3)cc2C1=O				61%	8%
2.5 nM	6 nM	> 5000 nM	O=C1C(=O)N(Cc2ccccc2)c2ccc(S(=O)(=O)N3CCC[C@H]3COc3ccccc3)cc21			48%	47%	27%
